Measurements: ChEMBL document CHEMBL4819003, “Optimization of novel oxidative DIMs as Nur77 modulators of the Nur77-Bcl-2 apoptotic pathway” (Eur J Med Chem, 2021)
Activity calls are given as the source filed them. The rule behind the calls is not given here.

Columns and labels:
HCT-116 [1] = assay: Induction of apoptosis in human HCT-116 cells assessed as early apoptotic cells at 0.5 uM measured after 6 hrs by Annexin V-FITC/PI staining based flow cytometry method (reference value: 1.39%); assay type: functional
Summary of the method: (§1)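 Cells seeded at 1×10^6 per well and treated with 0.5 µM for 6 h. Floating and adherent cells pooled, stained with Annexin V-FITC for 10 min and propidium iodide for 5 min, then analysed immediately by flow cytometry in FITC and PC5.5 channels. Mean ± SD, n = 3.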

[2] = target: T1, Nuclear receptor subfamily 4immunitygroup A member 1 (Homo sapiens, UniProt P22736); assay: Modulation of GFP-Nur77-LBD (unknown origin) transfected in human HEK293T cells co-transfected with Flag-tagged Bcl2 assessed as interaction of Nur77 with Bcl2 in mitochondria at 0.5 uM measured after 2 hrs by confocal microscopy; conditions: filed as modulator
T1 sequence (P22736 whole entry, the tested form may be a part): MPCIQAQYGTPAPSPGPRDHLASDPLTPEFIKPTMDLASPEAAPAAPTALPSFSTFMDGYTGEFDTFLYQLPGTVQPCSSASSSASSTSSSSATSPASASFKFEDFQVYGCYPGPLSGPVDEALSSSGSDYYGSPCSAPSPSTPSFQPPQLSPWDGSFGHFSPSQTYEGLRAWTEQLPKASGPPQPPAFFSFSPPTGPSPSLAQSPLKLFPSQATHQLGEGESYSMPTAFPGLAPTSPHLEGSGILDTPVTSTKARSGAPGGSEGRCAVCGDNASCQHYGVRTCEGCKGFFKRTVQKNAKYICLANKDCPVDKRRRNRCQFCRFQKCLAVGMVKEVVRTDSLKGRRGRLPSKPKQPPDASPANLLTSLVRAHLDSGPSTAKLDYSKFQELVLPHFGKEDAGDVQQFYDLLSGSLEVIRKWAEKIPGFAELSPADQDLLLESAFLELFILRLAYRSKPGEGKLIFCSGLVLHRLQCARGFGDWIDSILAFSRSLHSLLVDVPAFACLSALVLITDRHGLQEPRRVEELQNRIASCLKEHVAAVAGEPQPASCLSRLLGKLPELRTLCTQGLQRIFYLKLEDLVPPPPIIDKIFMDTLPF
Summary of the method: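 HEK293T cells were lipofectamine-cotransfected with Flag-Bcl-2 and GFP-Nur77 or GFP-Nur77-LBD, then given 0.5 μM compound for 2 h. Cells were fixed in 4% paraformaldehyde, permeabilised with 0.1% Triton X-100, blocked in 1% BSA and stained with anti-Flag plus DAPI. Mitochondrial colocalisation with Bcl-2 was read by confocal microscopy.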

HCT-116 [3] = assay: Induction of apoptosis in human HCT-116 cells assessed as necrotic cells at 0.5 uM measured after 6 hrs by Annexin V-FITC/PI staining based flow cytometry method (reference value: 0.37%); assay type: functional; summary of the method: as §1
MDA-MB-231 [4] = assay: Induction of apoptosis in human MDA-MB-231 cells assessed as late apoptotic cells at 0.5 uM measured after 6 hrs by Annexin V-FITC/PI staining based flowcytometry method (reference value: 0.11%); assay type: functional; summary of the method: as §1
MDA-MB-231 [5] = assay: Cytotoxicity against human MDA-MB-231 cells assessed as inhibition of cell growth measured after 24 hrs by MTT assay; assay type: functional, cell-based; conditions: MDA-MB-231, 24 h
Summary of the method: (§2)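 MTT viability assay, 24 h exposure to a concentration series, 10^4 cells/well. Cancer lines were in DMEM (BT549, MDA-MB-231) or RPMI-1640 (HCT116, SW620) with 10% FBS. MCF10A and NCM460 were in DMEM with 20% FBS and 10 ng/ml EGF. MTT at 5 mg/mL for 4 h at 37 °C, formazan dissolved in DMSO, A490. IC50 from curve fit; mean ± SD, at least 6 experiments.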

HCT-116 [6] = assay: Induction of apoptosis in human HCT-116 cells assessed as late apoptotic cells at 0.5 uM measured after 6 hrs by Annexin V-FITC/PI staining based flow cytometry method (reference value: 0.06%); assay type: functional; summary of the method: as §1
MDA-MB-231 [7] = assay: Induction of apoptosis in human MDA-MB-231 cells assessed as viable cells at 0.5 uM measured after 6 hrs by Annexin V-FITC/PI staining based flow cytometry method (reference value: 98.51%); assay type: functional; conditions: read-out: Activity; summary of the method: as §1
SW-620 [8] = assay: Induction of apoptosis in human SW-620 cells assessed as early apoptotic cells at 0.5 uM measured after 6 hrs by Annexin V-FITC/PI staining based flow cytometry method (reference value: 1.02%); assay type: functional
BT-549 [9] = assay: Induction of apoptosis in human BT-549 cells assessed as late apoptotic cells at 0.5 uM measured after 6 hrs by Annexin V-FITC/PI staining based flow cytometry method (reference value: 0.11%); assay type: functional; summary of the method: as §1
BT-549 [10] = assay: Induction of apoptosis in human BT-549 cells assessed as necrotic cells at 0.5 uM measured after 6 hrs by Annexin V-FITC/PI staining based flow cytometry method (reference value: 0.11%); assay type: functional; summary of the method: as §1
HCT-116 [11] = assay: Induction of apoptosis in human HCT-116 cells assessed as viable cells at 0.5 uM measured after 6 hrs by Annexin V-FITC/PI staining based flow cytometry method (reference value: 98.18%); assay type: functional; conditions: read-out: Activity; summary of the method: as §1
SW-620 [12] = assay: Cytotoxicity against human SW-620 cells assessed as inhibition of cell growth measured after 24 hrs by MTT assay; assay type: functional, cell-based; conditions: SW-620, 24 h; summary of the method: as §2
[13] = target: T1, Nuclear receptor subfamily 4immunitygroup A member 1; assay: Binding affinity to recombinant human N-terminal His-tagged Nur77-LBD (367 to 598 residues) expressed in Escherichia coli BL21 DE3 by flourescence quenching assay
Summary of the method: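 Human Nur77-LBD (367–598), N-terminal His tag, pET15b in E. coli BL21 DE3, Ni resin purified. Nur77-LBD at 1 µM in PBS in a quartz cell, titrated with compound over 0.01–1 µM at 25 °C. Excitation 280 nm, emission scanned 300–500 nm; peak intensity at 330 nm versus compound concentration fitted to a reported formula for Kd.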

MDA-MB-231 [14] = assay: Induction of apoptosis in human MDA-MB-231 cells assessed as necrotic cells at 0.5 uM measured after 6 hrs by Annexin V-FITC/PI staining based flow cytometry method (reference value: 0.11%); assay type: functional; summary of the method: as §1
[15] = target: T1, Nuclear receptor subfamily 4immunitygroup A member 1; assay: Binding affinity to recombinant human N-terminal His-tagged Nur77-LBD (367 to 598 residues) expressed in Escherichia coli BL21 DE3 by surface plasmon resonance assay
Summary of the method: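 His-tagged human Nur77-LBD (367–598) from E. coli BL21 DE3, diluted to 0.05 mg/mL in 10 mM NaAc pH 5.0 and amine-coupled to a CM5 chip (~9000 RU). Compounds at 0.01–5 µM in PBS with 0.4% DMSO, 25 °C, 30 µL/min; 150 s association, 420 s dissociation, regeneration with 10 mM glycine-HCl pH 2.5. Reference- and blank-subtracted; Kd from global 1:1 kinetic fit.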

BT-549 [16] = assay: Induction of apoptosis in human BT-549 cells assessed as early apoptotic cells at 0.5 uM measured after 6 hrs by Annexin V-FITC/PI staining based flow cytometry method (reference value: 1.27%); assay type: functional; summary of the method: as §1
HCT-116 [17] = assay: Cytotoxicity against human HCT-116 cells assessed as inhibition of cell growth measured after 24 hrs by MTT assay; assay type: functional, cell-based; conditions: Homo sapiens, HCT-116, 24 h; summary of the method: as §2
NCM460 = assay: Cytotoxicity against human NCM460 cells assessed as inhibition of cell growth measured after 24 hrs by MTT assay; assay type: cell-based; conditions: Homo sapiens, NCM460, 24 h; summary of the method: as §2
BT-549 [18] = assay: Cytotoxicity against human BT-549 cells assessed as inhibition of cell growth measured after 24 hrs by MTT assay; assay type: functional, cell-based; conditions: BT-549, 24 h; summary of the method: as §2
MCF-10A = assay: Cytotoxicity against human MCF-10A cells assessed as inhibition of cell growth measured after 24 hrs by MTT assay; assay type: cell-based; conditions: Homo sapiens, MCF-10A, 24 h; summary of the method: as §2
MDA-MB-231 [19] = assay: Induction of apoptosis in human MDA-MB-231 cells assessed as early apoptotic cells at 0.5 uM measured after 6 hrs by Annexin V-FITC/PI staining based flow cytometry method (reference value: 1.27%); assay type: functional; summary of the method: as §1
SW-620 [20] = assay: Induction of apoptosis in human SW-620 cells assessed as late apoptotic cells at 0.5 uM measured after 6 hrs by Annexin V-FITC/PI staining based flow cytometry method (reference value: 0.05%); assay type: functional; summary of the method: as §1
BT-549 [21] = assay: Induction of apoptosis in human BT-549 cells assessed as viable cells at 0.5 uM measured after 6 hrs by Annexin V-FITC/PI staining based flow cytometry method (reference value: 98.51%); assay type: functional; conditions: read-out: Activity; summary of the method: as §1
SW-620 [22] = assay: Induction of apoptosis in human SW-620 cells assessed as necrotic cells at 0.5 uM measured after 6 hrs by Annexin V-FITC/PI staining based flow cytometry method (reference value: 0.26%); assay type: functional; summary of the method: as §1

Compound | Activity (HCT-116 [1]) [%] | Activity (HCT-116 [3]) [%] | Activity (MDA-MB-231 [4]) [%] | IC50 (MDA-MB-231 [5]) [nM] | Activity (HCT-116 [6]) [%] | viability at 0.5 µM (MDA-MB-231 [7]) [%] | Activity (SW-620 [8]) [%] | Activity (BT-549 [9]) [%] | Activity (BT-549 [10]) [%] | viability at 0.5 µM (HCT-116 [11]) [%] | IC50 (SW-620 [12]) [nM] | Kd [13] [nM] | Activity (MDA-MB-231 [14]) [%] | Kd [15] [nM] | Activity (BT-549 [16]) [%] | IC50 (HCT-116 [17]) [nM] | IC50 (NCM460) [nM] | IC50 (BT-549 [18]) [nM] | IC50 (MCF-10A) [nM] | Activity (MDA-MB-231 [19]) [%] | also measured
CS(=O)(=O)[O-].Cn1cc([C+](c2ccc(C(F)(F)F)cc2)c2c[nH]c3ccccc23)c2ccccc21 | 44.48 | 2.3 | 3.04 | 60 | 19.94 | 33.7 | 29.59 | 10.97 | 0.88 | 33.3 | 100 | 66 | 0.74 | 33 | 73.75 | 90 | 4630 | 40 | 2190 | 62.49 | Activity [2]: Active; Activity (SW-620 [20]): 62.95%; viability at 0.5 µM (BT-549 [21]): 14.4%; Activity (SW-620 [22]): 0.38%
CS(=O)(=O)[O-].FC(F)(F)c1ccc([C+](c2c[nH]c3ccccc23)c2c[nH]c3ccccc23)cc1 | 11.05 | 3.81 | 0.65 | 220 | 3.58 | 85.7 | 12.97 | 4.21 | 1.17 | 81.6 | 180 | 217 | 1.47 | 110 | 20.65 | 270 | 6840 | 170 | 4290 | 12.18 | Activity (SW-620 [20]): 15.18%; viability at 0.5 µM (BT-549 [21]): 74%; Activity (SW-620 [22]): 1.47%
